“And” between values parts separate entries of the source, which are not always exact repeats. Identical values can stand only once.
How the values were obtained:
[1] = system: Rattus norvegicus; assay: Compound was evaluated for the hypolipidemic activity at 20 mg/kg per day orally for 14 days on neutral lipids content in rat small intestine.; assay type: functional; conditions: route oral
How it was run: (§1)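 Male Sprague–Dawley rats were dosed orally for 14 days. Liver, small intestine and a 24-h fecal collection were lipid-extracted. Extracts were assayed for cholesterol (modified Liebermann–Burchard), triglyceride (enzymatic kit), neutral lipids, phospholipids and protein. Values are % of 1% CMC vehicle control, mean ± SD, N = 6.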

[2] = system: Mus musculus; assay: Compound was evaluated for the hypolipidemic activity in CF1 male mice at a dose of 60 mg/kg orally for Serum cholesterol at 16th day; assay type: functional; conditions: route oral
How it was run: (§2)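 CF1 male mice received the agent orally in 1% CMC at 10–60 mg/kg per day. Tail-vein blood was taken on days 9 and 16. Serum cholesterol was measured by modified Liebermann–Burchard on duplicate 25-µL samples, and serum triglyceride on day 16 in duplicate 50-µL samples. Values are % of vehicle control, mean ± SD, N = 6; Student's t test.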

[3] = system: Rattus norvegicus; assay: Compound was evaluated for the hypolipidemic activity at 20 mg/kg per day orally for 14 days on protein content in rat feces.; assay type: functional; conditions: route oral; how it was run: as §1
[4] = biological target: T1, Sterol O-acyltransferase 1 (Mus musculus) (UniProt Q61263); assay: In Vivo effect for the hypolipidemic activity on Acyl-COA cholesterol acyltransferase in CF1 mice after 16 days of oral administration at a dose of 20 mg/kg; assay type: functional, organism-based; parameters: dose 20 mg/kg
T1 sequence (whole entry): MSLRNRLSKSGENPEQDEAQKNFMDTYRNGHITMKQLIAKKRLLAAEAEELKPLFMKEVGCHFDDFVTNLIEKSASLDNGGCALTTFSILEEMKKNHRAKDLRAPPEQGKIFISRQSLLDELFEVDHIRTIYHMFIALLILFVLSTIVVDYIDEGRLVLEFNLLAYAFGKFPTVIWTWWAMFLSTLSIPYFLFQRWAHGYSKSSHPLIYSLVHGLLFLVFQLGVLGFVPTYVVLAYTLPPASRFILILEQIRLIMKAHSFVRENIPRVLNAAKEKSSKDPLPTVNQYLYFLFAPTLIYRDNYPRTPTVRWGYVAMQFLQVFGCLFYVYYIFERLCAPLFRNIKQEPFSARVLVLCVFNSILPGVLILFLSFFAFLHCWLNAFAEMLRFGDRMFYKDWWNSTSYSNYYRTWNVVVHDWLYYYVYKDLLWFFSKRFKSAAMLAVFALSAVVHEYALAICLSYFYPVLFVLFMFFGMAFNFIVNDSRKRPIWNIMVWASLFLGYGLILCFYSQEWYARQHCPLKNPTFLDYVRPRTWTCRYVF
How it was run: (§3)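 CF1 male mice are dosed orally at 10–60 mg/kg per day for 16 days, with 1% CMC as the control vehicle. Liver is homogenized at 10% in 0.25 M sucrose + 0.001 M EDTA, pH 7.2. Enzymes are assayed by literature methods, with Lowry protein. Activity is given as % of control (X ± SD, N = 6), with p from Student's t test.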

[5] = system: Mus musculus; assay: In Vivo effect for the hypolipidemic activity on Hepatic lipoprotein lipase in CF1 mice after 16 days administered orally at a dose of 20 mg/kg; assay type: functional; conditions: route oral; how it was run: as §3
[6] = system: Mus musculus; assay: In Vivo effect for the hypolipidemic activity on phosphatidate phosphohydrolase in CF1 mice after 16 days administered orally at a dose of 10 mg/kg; assay type: organism-based; parameters: dose 10 mg/kg; how it was run: as §3
[7] = system: Rattus norvegicus; assay: Compound was evaluated for the hypolipidemic activity at 20 mg/kg per day orally for 14 days on cholesterol content in rat feces.; assay type: functional; conditions: route oral; how it was run: as §1
[8] = system: Rattus norvegicus; assay: Compound was evaluated for the hypolipidemic activity at 20 mg/kg per day orally for 14 days on phospholipids content in rat LDL; assay type: functional; conditions: route oral
How it was run: (§4)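 Male Sprague–Dawley rats (~300 g) were dosed orally each day. Blood was drawn from the abdominal vein. Lipoprotein fractions (chylomicron, VLDL, LDL, HDL) were separated by the Hatch–Lees and Havel methods. Each fraction was assayed for cholesterol, triglyceride (enzymatic kit), neutral lipids, phospholipids and Lowry protein. Values are % of 1% CMC vehicle control, N = 6.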

[9] = system: Rattus norvegicus; assay: Compound was evaluated for the hypolipidemic activity at 20 mg/kg per day orally for 14 days on phospholipids content in rat HDL; assay type: functional; conditions: route oral; how it was run: as §4
[10] = biological target: Cholesterol 7-alpha-hydroxylase (Cytochrome P450 7A1) (Mus musculus, UniProt Q64505); assay: In vitro percent Cholesterol 7-alpha-hydroxylase activity in mouse CF1 liver microsomes at 100 uM; parameters: species or system Microsome; conditions: read-out: Control
Cholesterol 7-alpha-hydroxylase (Cytochrome P450 7A1), sequence (Q64505 whole entry): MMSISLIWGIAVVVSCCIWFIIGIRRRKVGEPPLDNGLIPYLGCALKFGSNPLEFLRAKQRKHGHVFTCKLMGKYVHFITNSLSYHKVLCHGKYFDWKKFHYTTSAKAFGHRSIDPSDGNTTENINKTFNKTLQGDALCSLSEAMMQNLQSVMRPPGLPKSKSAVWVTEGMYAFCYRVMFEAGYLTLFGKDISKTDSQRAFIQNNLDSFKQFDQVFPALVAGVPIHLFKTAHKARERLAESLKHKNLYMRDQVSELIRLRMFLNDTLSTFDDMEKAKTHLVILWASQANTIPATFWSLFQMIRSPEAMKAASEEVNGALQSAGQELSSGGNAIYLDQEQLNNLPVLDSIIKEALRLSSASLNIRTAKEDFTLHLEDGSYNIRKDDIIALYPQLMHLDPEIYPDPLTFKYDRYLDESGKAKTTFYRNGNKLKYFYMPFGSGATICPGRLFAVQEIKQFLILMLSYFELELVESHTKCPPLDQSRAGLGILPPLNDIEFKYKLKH
How it was run: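 Mouse liver enzymes assayed in vitro on 10% homogenates of CF1 male mouse liver, with test drug added at 50–200 μM. Each enzyme follows a published procedure. Protein is measured by Lowry. Activity is given as % of untreated control (X ± SD, N = 6).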

[11] = organism: Mus musculus; assay: In Vitro evaluation for the CF1 liver enzyme activity on Acetyl-CoA carboxylase at concentration 50 uM; assay type: functional
How it was run: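 Liver was taken from CF1 male mice and made into 10% homogenates, which were incubated with test compound at 50, 100 or 200 µM. Each enzyme was assayed by its literature method, and protein was measured by Lowry. N = 6. Activity is expressed as % of untreated control ± SD.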

[12] = system: Rattus norvegicus; assay: Compound was evaluated for the hypolipidemic activity at 20 mg/kg per day orally for 14 days on cholesterol content in rat liver; assay type: functional; conditions: route oral; how it was run: as §1
[13] = system: Mus musculus; assay: Compound was evaluated for the hypolipidemic activity in CF1 male mice at a dose of 10 mg/kg orally for Serum triglyceride at 16th day; assay type: functional; conditions: route oral; how it was run: as §2

COc1ccc(C2C(=O)c3ccccc3C2=O)cc1 [ANISINDIONE] gave a Control [1] of 95%, a Control [2] of 62% and a Control [3] of 99%. For the same compound, the Control [4] was 48%, the Control [5] was 82% and the Control [6] was 53%. For the same compound, the Control [7] was 187%, the Control [8] was 204% and the Control [9] was 87%. For the same compound, the activity at 100 µM [10] was 144%, the Control [11] was 118% and the Control [12] was 69% and 84%. For the same compound, the Control [13] was 64%.
